≈ marks a conversion by molar mass, not a printed value. Calls of active or inactive are those of the source. No cut-off for these calls is given here.
What was measured:
Clostridium septicum = assay: Antibacterial activity against Clostridium septicum by broth microdilution method; assay type: functional
Clostridioides difficile [1] = assay: Antibacterial activity against Clostridium difficile by broth microdilution method; assay type: functional
Prevotella = assay: Antibacterial activity against Prevotella by broth microdilution method; assay type: functional
Homo sapiens [2] = assay: Toxicity against healthy human assessed as occurrence of urinary infection at […], iv administered every 12 hrs for 7 days measured on day 9; assay type: organism-based, Urine; parameters: route intravenous; settings: in vivo
Enterococcus = assay: Antibacterial activity against Enterococcus in healthy human intestine at […], iv administered every 12 hrs for 7 days measured on day 21; assay type: functional, organism-based
Outline: (§1)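 Twelve healthy adults (6 male, 6 female, 20–41 y) received 600 mg by i.v. infusion over 60 min q12h, 13 doses over 7 days. Feces were collected on days −1, 2, 5, 7, 9, 14 and 21 (first specimen of the day) and frozen at −70°C. Samples were suspended in prereduced peptone yeast extract and 10-fold diluted onto nonselective and selective agars. Aerobic plates were incubated 24 h and anaerobic jars 48 h, both at 37°C. Counts were expressed as log CFU/g, with a detection limit of 10^2, and compared by Wilcoxon signed-rank test.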

Candida albicans = assay: Antifungal activity against Candida albicans in healthy human intestine at […], iv administered every 12 hrs for 7 days measured on day 21; assay type: functional, organism-based; outline: as §1
Escherichia coli [3] = assay: Antibacterial activity against Escherichia coli in healthy human intestine assessed as log reduction in bacterial count per gram of feces at […], iv administered every 12 hrs for 7 days measured on day 7; assay type: functional; outline: as §1
Escherichia coli [4] = assay: Antibacterial activity against Escherichia coli in healthy human intestine assessed as log reduction in bacterial count per gram of feces at […], iv administered every 12 hrs for 7 days measured on day 9; assay type: functional; outline: as §1
Escherichia coli [5] = assay: Antibacterial activity against Escherichia coli in healthy human intestine assessed as decrease in bacterial count at […], iv administered every 12 hrs for 7 days measured on day 14; assay type: functional, organism-based; outline: as §1
Enterobacteriaceae = assay: Antibacterial activity against Enterobacteriaceae in healthy human intestine assessed as decrease in bacterial count at […], iv administered every 12 hrs for 7 days measured on day 14; assay type: functional, organism-based; outline: as §1
Bifidobacterium = assay: Antibacterial activity against Bifidobacterium in healthy human intestine assessed as log reduction in bacterial count per gram of feces at […], iv administered every 12 hrs for 7 days measured on day 7; assay type: functional; outline: as §1
Lactobacillus = assay: Antibacterial activity against Lactobacillus in healthy human intestine assessed as log reduction in bacterial count per gram of feces at […], iv administered every 12 hrs for 7 days measured on day 7; assay type: functional; outline: as §1
Clostridium = assay: Antibacterial activity against Clostridium in healthy human intestine assessed as decrease in bacterial count at […], iv administered every 12 hrs for 7 days measured on day 7; assay type: functional, organism-based; outline: as §1
Bacteroides sp. = assay: Antibacterial activity against Bacteroides sp. in healthy human intestine assessed as decrease in bacterial count at […], iv administered every 12 hrs for 7 days measured on day 21; assay type: functional, organism-based; outline: as §1
Homo sapiens [6] = assay: Toxicity against healthy human assessed as effect on ECG parameters at […], iv administered every 12 hrs for 7 days measured on day 9; assay type: organism-based; parameters: route intravenous; settings: in vivo
Bacteroides fragilis [7] = assay: Antibacterial activity against Bacteroides fragilis ATCC 25285 after 48 hrs by CLSI method; assay type: functional; settings: NCTC 9343, 48 h
Outline: (§2)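 Agar dilution MIC per CLSI anaerobe guidance, with 10^5 CFU per spot inoculum and 48 h incubation. The reference strain was run alongside new colonizing fecal isolates. MIC was taken as the lowest drug concentration giving complete growth inhibition. A provisional resistance breakpoint of 4 mg/liter was applied.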

Clostridioides difficile [8] = assay: Antibacterial activity against Clostridium difficile ATCC 700057 after 48 hrs by CLSI method; assay type: functional; settings: ATCC 700057, 48 h; outline: as §2
Staphylococcus aureus = assay: Antibacterial activity against Staphylococcus aureus ATCC 29213 at =< 4 mg/L after 48 hrs by CLSI method; assay type: functional, organism-based
Enterococcus faecalis = assay: Antibacterial activity against Enterococcus faecalis ATCC 29212 at =< 4 mg/L after 48 hrs by CLSI method; assay type: functional, organism-based
Escherichia coli [9] = assay: Antibacterial activity against Escherichia coli ATCC 25922 at =< 4 mg/L after 48 hrs by CLSI method; assay type: functional, organism-based
Bacteroides fragilis [10] = assay: Antibacterial activity against Bacteroides fragilis by broth microdilution method; assay type: functional
Homo sapiens [11] = assay: Toxicity against healthy human assessed as effect on hematological parameters at […], iv administered every 12 hrs for 7 days measured on day 9; assay type: organism-based; parameters: route intravenous; settings: in vivo
Propionibacterium = assay: Antibacterial activity against Propionibacterium by broth microdilution method; assay type: functional
Peptostreptococcus sp. = assay: Antibacterial activity against Peptostreptococcus sp. by broth microdilution method; assay type: functional
Clostridium perfringens = assay: Antibacterial activity against Clostridium perfringens by broth microdilution method; assay type: functional

Structure (SMILES): CCO/N=C(\C(=O)N[C@@H]1C(=O)N2C(C(=O)[O-])=C(Sc3nc(-c4cc[n+](C)cc4)cs3)CS[C@H]12)c1nsc(NP(=O)(O)O)n1 [CEFTAROLINE FOSAMIL]
- MIC90 (Clostridium septicum): 4 µg/mL (≈ 5.84 µM)
- MIC90 (Clostridioides difficile [1]): 4 µg/mL (≈ 5.84 µM)
- MIC90 (Prevotella): > 32 µg/mL
- Activity (Homo sapiens [2]): Non-toxic
- Activity (Enterococcus): inactive
- Activity (Candida albicans): inactive
- log10cfu (Escherichia coli [3]): 2
- log10cfu (Escherichia coli [4]): 1.5
- inhibition (Escherichia coli [5]): Active
- inhibition (Enterobacteriaceae): inactive
- log10cfu (Bifidobacterium): 2.1
- log10cfu (Lactobacillus): 1.7
- inhibition (Clostridium): inactive
- inhibition (Bacteroides sp.): inactive
- Activity (Homo sapiens [6]): Non-toxic
- MIC (Bacteroides fragilis [7]): ≥ 64 µg/mL
- MIC (Clostridioides difficile [8]): 4 µg/mL (≈ 5.84 µM)
- Activity (Staphylococcus aureus): Active
- Activity (Enterococcus faecalis): Active
- Activity (Escherichia coli [9]): Active
- MIC90 (Bacteroides fragilis [10]): > 32 µg/mL
- Activity (Homo sapiens [11]): Non-toxic
- MIC90 (Propionibacterium): 4 µg/mL (≈ 5.84 µM)
- MIC90 (Peptostreptococcus sp.): 4 µg/mL (≈ 5.84 µM)
- MIC90 (Clostridium perfringens): 4 µg/mL (≈ 5.84 µM)

Source: ChEMBL document CHEMBL1255470, “Effect of ceftaroline on normal human intestinal microflora” (Antimicrob Agents Chemother, 2010)
